Source: ChEMBL document CHEMBL1121423, “2,4-Dihydro-6-phenyl-1H-s-triazolo[4,3-a][1,4]benzoidiazepin-1-ones with antianxiety and antidepressant activity” (1980)

Experiments:
Type in all cases: functional
Mus musculus [1] = species: Mus musculus; test: Effect on the antagonism of nicotine-induced tonic-extensor convulsions (TE) in mice
Outline: (§1)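 Male albino CF-1 mice, 18-22 g. Compounds were dissolved or suspended in 0.25% aqueous methylcellulose and given intraperitoneally to groups of four or six mice per dose, at multiple dose levels. ED50 was calculated by the Spearman-Karber method.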

Mus musculus [2] = species: Mus musculus; test: Effect on the antagonism of bicuculline-induced tonic-extensor convulsions (B); outline: as §1
Mus musculus [3] = species: Mus musculus; test: Effect on the antagonism of pentylenetetrazole-induced clonic convulsions (P)
Mus musculus [4] = species: Mus musculus; test: Effect on the potentiation of gamma-butyrolactone-induced sleep (gamma-B); outline: as §1
Mus musculus [5] = species: Mus musculus; test: Effect of test compound on the potentiation of apomorphine-induced gnawing (AG) in aggregated mice; outline: as §1
Mus musculus [6] = species: Mus musculus; test: Effect on the antagonism of oxotremorine-induced hypothermia (OX); outline: as §1
Mus musculus [7] = species: Mus musculus; test: Effect on the antagonism of nicotine-induced death (D); outline: as §1
Mus musculus [8] = species: Mus musculus; test: Effect on the prolongation of hypoxic survival time (HS); outline: as §1
Mus musculus [9] = species: Mus musculus; test: Effect on the potentiation of yohimbine-induced toxicity (Y) in aggregated mice; outline: as §1

SMILES | ED50 (Mus musculus [1]; Mus musculus, read-out: ED50) | ED50 (Mus musculus [2]; Mus musculus, read-out: ED50) | ED50 (Mus musculus [3]) | ED50 (Mus musculus [4]) | ED50 (Mus musculus [5]) | ED50 (Mus musculus [6]) | ED50 (Mus musculus [7]; Mus musculus, read-out: ED50) | ED50 (Mus musculus [8]) | ED50 (Mus musculus [9]) | ED50 (Mus musculus [1]) | ED50 (Mus musculus [2]) | ED50 (Mus musculus [7])
Oc1nnc2n1-c1ccc(Cl)cc1C(c1ccccc1Cl)=NC2 | 0.025 mg/kg | 1 mg/kg | 0.08 mg/kg | 0.4 mg/kg | > 50 mg/kg | > 50 mg/kg | 0.025 mg/kg | > 50 mg/kg | > 50 mg/kg |  |  | 
CN(C)CCn1nc2n(c1=O)-c1ccc(Cl)cc1C(c1ccccc1)=NC2 | 0.89 mg/kg | 6 mg/kg | 3.2 mg/kg | 5 mg/kg | > 100 mg/kg | > 100 mg/kg | 1.4 mg/kg | 30 mg/kg | > 100 mg/kg |  |  | 
CC(CN(C)C)Cn1nc2n(c1=O)-c1ccc(Cl)cc1C(c1ccccc1Cl)=NC2 (stereo not given) | 1 mg/kg | 7 mg/kg |  | 2 mg/kg | > 50 mg/kg | > 50 mg/kg | 1.1 mg/kg | 40 mg/kg | > 50 mg/kg |  |  | 
CCN(CC)CCn1nc2n(c1=O)-c1ccc(Cl)cc1C(c1ccccc1)=NC2 | 1.3 mg/kg | 10 mg/kg | 4 mg/kg | 1 mg/kg | > 50 mg/kg | > 50 mg/kg | 1.3 mg/kg | > 50 mg/kg | > 50 mg/kg |  |  | 
O=c1n(CCCN2CCN(CCO)CC2)nc2n1-c1ccc(Cl)cc1C(c1ccccc1Cl)=NC2 | 0.5 mg/kg | 12.5 mg/kg | 6.3 mg/kg | 2 mg/kg | > 30 mg/kg | > 25 mg/kg | 0.56 mg/kg | 20 mg/kg | > 25 mg/kg |  |  | 
Cn1nc2n(c1=O)-c1ccc(Cl)cc1C(c1ccccc1)=NC2 | 0.63 mg/kg | 3 mg/kg | 2.5 mg/kg |  | > 50 mg/kg | > 50 mg/kg | 0.63 mg/kg |  | > 50 mg/kg | 1 mg/kg | 2 mg/kg | 1.1 mg/kg
Oc1nnc2n1-c1ccc(Cl)cc1C(c1ccccc1)=NC2 | 1.4 mg/kg | 40 mg/kg | 5.6 mg/kg | 6 mg/kg | > 50 mg/kg | > 50 mg/kg | 1.6 mg/kg | > 50 mg/kg | > 50 mg/kg |  |  | 
CN1CCN(CCn2nc3n(c2=O)-c2ccc(Cl)cc2C(c2ccccc2)=NC3)CC1 | 8 mg/kg | 17.7 mg/kg | 8.8 mg/kg | 5.3 mg/kg | > 50 mg/kg | 14.9 mg/kg | 8 mg/kg | 10.5 mg/kg | > 50 mg/kg |  |  | 
Cn1nc2n(c1=O)-c1ccc(Cl)cc1C(c1ccccc1Cl)=NC2 | 0.002 mg/kg |  | 0.14 mg/kg |  |  |  | 0.002 mg/kg | 2.2 mg/kg |  |  |  | 
CN(C)CCCn1nc2n(c1=O)-c1ccc(Cl)cc1C(c1ccccc1Cl)=NC2 | 0.9 mg/kg | 14.9 mg/kg | 6.3 mg/kg | 2.2 mg/kg | 7.4 mg/kg | > 50 mg/kg | 1.1 mg/kg | > 50 mg/kg | > 50 mg/kg |  |  | 
CN(C)Cc1nnc2n1-c1ccc(Cl)cc1C(c1ccccc1)=NC2 [ADINAZOLAM] | 0.11 mg/kg | 0.7 mg/kg | 0.9 mg/kg | 1.6 mg/kg | 5.3 mg/kg | 5.3 mg/kg | 0.13 mg/kg | 5 mg/kg |  |  |  | 
CN(C)CCCN1c2ccccc2CCc2ccccc21 [IMIPRAMINE] | 7 mg/kg | 21 mg/kg |  | 18 mg/kg | 1 mg/kg | 1 mg/kg | 7 mg/kg | > 50 mg/kg | 4 mg/kg |  |  | 
CCN(CC)CCn1nc2n(c1=O)-c1ccc(Cl)cc1C(c1ccccc1Cl)=NC2 | 0.09 mg/kg | 0.7 mg/kg | 0.45 mg/kg | 0.4 mg/kg | > 100 mg/kg | > 100 mg/kg | 0.1 mg/kg | 4 mg/kg | > 100 mg/kg |  |  | 
CN1CCN(CCCn2nc3n(c2=O)-c2ccc(Cl)cc2C(c2ccccc2Cl)=NC3)CC1 | 0.4 mg/kg | > 25 mg/kg | 3.7 mg/kg | 3.7 mg/kg | > 25 mg/kg | 25 mg/kg | 0.5 mg/kg | > 30 mg/kg | 25 mg/kg |  |  | 
CNCCCn1nc2n(c1=O)-c1ccc(Cl)cc1C(c1ccccc1Cl)=NC2 | 1.4 mg/kg | > 50 mg/kg | 14.9 mg/kg | 25 mg/kg | > 50 mg/kg | > 50 mg/kg | 1.4 mg/kg | 9 mg/kg | > 50 mg/kg |  |  | 
CCN(CC)CCCCn1nc2n(c1=O)-c1ccc(Cl)cc1C(c1ccccc1Cl)=NC2 | 0.8 mg/kg | > 12.5 mg/kg | 4.4 mg/kg | 12.5 mg/kg | > 12.5 mg/kg | 10.5 mg/kg | 0.8 mg/kg | 7 mg/kg | > 12.5 mg/kg |  |  | 
CN1C(=O)CN=C(c2ccccc2)c2cc(Cl)ccc21 [DIAZEPAM] | 0.28 mg/kg | 2.6 mg/kg | 0.1 mg/kg | 0.035 mg/kg | > 50 mg/kg | > 50 mg/kg | 0.28 mg/kg | 0.2 mg/kg | > 50 mg/kg |  |  | 
CCN(CC)CCCn1nc2n(c1=O)-c1ccc(Cl)cc1C(c1ccccc1Cl)=NC2 | 1.1 mg/kg | > 50 mg/kg | 8.8 mg/kg | 5.3 mg/kg | > 50 mg/kg | > 25 mg/kg | 1.3 mg/kg | 10 mg/kg | > 50 mg/kg |  |  | 
CN1CCN(CCn2nc3n(c2=O)-c2ccc(Cl)cc2C(c2ccccc2Cl)=NC3)CC1 |  | 3.1 mg/kg | 0.3 mg/kg | 0.2 mg/kg | > 25 mg/kg | 12.5 mg/kg |  | 3.1 mg/kg | > 25 mg/kg |  |  | 
CN(C)CCCn1nc2n(c1=O)-c1ccc(Cl)cc1C(c1ccccc1)=NC2 | 3.6 mg/kg | 40 mg/kg | 32 mg/kg | 10 mg/kg | > 50 mg/kg | > 50 mg/kg | 3.6 mg/kg | > 50 mg/kg | > 50 mg/kg |  |  | 
O=c1n(CCCN2CCN(c3ccccc3)CC2)nc2n1-c1ccc(Cl)cc1C(c1ccccc1Cl)=NC2 | 40 mg/kg | > 50 mg/kg | > 50 mg/kg | > 50 mg/kg | > 50 mg/kg | > 50 mg/kg | 40 mg/kg | > 50 mg/kg | > 50 mg/kg |  |  | 
